Assay outcomes as filed in PubChem BioAssay.
HTRA1 inh: HTRA1 serine protease inhibitors, primary screen, biochemical, fluorescence polarization, HTS | Q92743 | recombinant HTRA1, FP-rhodamine activity-based probe | inhibition, % at 5.96 µM | 0.5% of 340,000 active; in the data active means inhibition above about 36%;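 further: 0% = enzyme with DMSO and 100% = wells lacking enzyme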
ABHD4 inh: ABHD4 inhibitors, primary screen, biochemical, fluorescence polarization, mouse; (Lyso)-N-acylphosphatidylethanolamine lipase (Mus musculus), Q8VD66; purified mABHD4, FP-Rh probe fluorescence polarization; inhibition, % at 8.92 µM; 0.54% of 370,000 active;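 active means inhibition exceeding the mean over every tested compound plus 3 SD, cut at about 30% in these data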;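 further: 0% = plate median of compound wells and 100% = S159A mutant with DMSO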
Target sequence (Q8VD66 whole entry, looked up): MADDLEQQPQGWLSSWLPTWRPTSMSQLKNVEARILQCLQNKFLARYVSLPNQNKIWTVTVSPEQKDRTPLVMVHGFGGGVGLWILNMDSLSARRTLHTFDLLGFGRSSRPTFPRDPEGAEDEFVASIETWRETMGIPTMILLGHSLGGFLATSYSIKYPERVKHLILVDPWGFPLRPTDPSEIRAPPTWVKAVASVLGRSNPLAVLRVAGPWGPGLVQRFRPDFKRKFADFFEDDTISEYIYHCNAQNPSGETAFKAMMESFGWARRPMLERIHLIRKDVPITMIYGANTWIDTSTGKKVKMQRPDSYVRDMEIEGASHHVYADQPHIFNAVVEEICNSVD
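system = mouse ABHD4 enzyme, wild type | medium = HEPES pH 7.0, NaCl, Pluronic buffer | also added = FP-Rh probe | incubation = Enzyme–compound pre-incubation 45 min, then probe 60 min, both 25 °C | technique = fluorescence polarization, excitation 525 nm, emission 598 nm, BODIPY TMR filters | controls = S159A mutant high control, sample median low control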
TCR CD3 inh: inhibitors of human TCR-CD3 interaction, primary screen, biochemical, fluorescence, TAMRA-labeled TCR probe | AID 651800, 2012 | inhibition, % at 9.4 µM | 0.37% of 360,000 active | T-cell receptor (TCR); in the data active means inhibition above about 19%;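 further: recombinant mutant TCR 2C K166C tagged with TAMRA read by polarization; 0% = receptor in buffer alone and 100% = receptor with positive control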
SIAE inh: human SIAE inhibitors, primary screen, biochemical, fluorescence polarization, FP-Rh probe, 1536-well HTS; Sialate O-acetylesterase (Homo sapiens), Q9HAT2; SIAE FP-Rh probe binding; inhibition, % at 9.66 µM; 0.69% of 370,000 active;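 active means inhibition above a cutoff: mean of compounds within the control limits plus 3 SD of those, cut at about 17% in these data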;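 further: 0% = plate median of compound wells and 100% = probe without SIAE protein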
PRMT1 FP inh: PRMT1 methyltransferase inhibitors, primary screen, biochemical, fluorescence polarization; 1.3% of 370,000 active; recombinant PRMT1, activity-based probe fluorescence polarization; Protein arginine N-methyltransferase 1 (Homo sapiens), Q99873; inhibition, % at 2.79 µM;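 active means inhibition above about 21% made by adding two undisclosed values, limit read from the data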
mABHD4 conf: ABHD4 inhibitors, retest, confirmation, biochemical, fluorescence polarization, mouse; shares compounds with ABHD4 inh; purified mABHD4, FP-Rh probe fluorescence polarization; inhibition, % at 8.92 µM; 55% of 1,800 active;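 active means mean inhibition across replicates above the hit cutoff set in the primary screen, cut at about 30% in these data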;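 further: 0% = wild-type ABHD4 with DMSO and 100% = catalytically dead S159A mutant with DMSO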
SIAE inh conf: human SIAE inhibitors, retest, confirmation, biochemical, fluorescence polarization, FP-Rh probe, triplicate. shares compounds with SIAE inh. SIAE FP-Rh activity-based probe. inhibition, % at 9.66 µM. 13% of 2,300 active. AID 1117263, 2014;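 active means mean inhibition of the replicates above the hit cutoff set in the primary screen, cut at about 17% in these data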;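 further: 0% = SIAE with DMSO and probe and 100% = probe without SIAE; inhibitors lower polarization as more probe stays unbound to SIAE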
Active calls of the source: *; . = not tested or not shown. The list is not random: actives were taken first. Their share in the collection is about 2.6%.

SMILES	HTRA1 inh	ABHD4 inh	TCR CD3 inh	SIAE inh	PRMT1 FP inh	mABHD4 conf	others
O=C(NNc1nc2c(F)cccc2s1)c1cc(=O)c2ccccc2o1	22	39*	8	18*	10	30*	SIAE inh conf=-4
Oc1ccccc1Nc1nc(NCc2ccccc2)c2ccccc2n1	15	43*	4	21*	-3	55*	SIAE inh conf=6
Cc1cc2cc(CNC(=O)c3ccc(S(=O)(=O)N4CCCCC4)cc3)ccc2n1C	-6	87*	85*	35*	6	-11	SIAE inh conf=-13
COc1ccc(Cl)cc1Nc1cc(C)nc2ncnn12	4	9	-4	1	0	.
O=C1C2CC=CCC2C(=O)N1c1ccc(NCCc2ccccc2)c([N+](=O)[O-])c1 (stereo unspecified)	-11	2	3	0	-1	.
Cc1ccc(O)c(Nc2nc(-c3ccccc3)nc3ccccc23)c1	-20	1	2	-2	-2	.
CCOC(=O)c1ccc(N2NC(=O)/C(=C/c3ccc(OC(=O)c4ccco4)c(OC)c3)C2=O)cc1	.	33*	-2	4	12	12
O=C(CN1C(=O)/C(=C2/SC(=S)N(CCS(=O)(=O)O)C2=O)c2ccccc21)Nc1cccc(C(F)(F)F)c1	-4	85*	15	22*	8	93*	SIAE inh conf=22*
OCCN(CCO)c1cc2c3ccccc3ccc2c2ccccc12	2	30*	-2	0	0	16
O=C(CNc1cccc2ccccc12)N/N=C/c1ccccn1	.	39*	3	16	0	31*
Cc1cc(C)nc(OC(C(=O)O)C(OCCC(C)C)(c2ccccc2)c2ccccc2)n1 (stereo unspecified)	-2	35*	7	2	3	47*
Cc1nn(-c2cccc(Cl)c2)c2c1C(c1ccncc1)C(C#N)=C(N)O2 (stereo unspecified)	31	48*	-6	20*	5	50*	SIAE inh conf=8
C[C@@H]1O[C@@H](Oc2c(-c3ccc(O)c(O)c3)oc3cc(O)cc(O)c3c2=O)[C@H](O)[C@H](O)[C@H]1O	-3	21	-3	1	10	.
Cc1cc(C)c(NC(=O)c2cccs2)c(C)c1NC(=O)c1cccs1	-2	-7	-1	2	-5	.
CCN(CC)c1ccc(/C=N/N(c2ccccc2)c2ccccc2)c(O)c1	23	5	-6	3	1	.
COc1ccc(/C=N/c2c(-c3ccco3)nc3ccccn23)cc1OC	26	44*	5	25*	17	3	SIAE inh conf=7
Cc1ccccc1NC(=O)Cc1nc(COC(=O)c2cc(Br)ccc2O)cs1	-1	18	8	-5	5	.
COc1ccccc1/C=C/CN1CCCC(CO)(CCc2ccccc2)C1 (stereo unspecified)	-23	-7	-3	2	-3	.
CC(=O)N(C)c1ccc(N=Cc2cc3c(cc2[N+](=O)[O-])OCO3)cc1	10	28	8	13	-1	.
CCCc1cc(=O)[nH]c2nnc(SCC(=O)NC3CCCC3)n12	1	-4	4	5	-3	.
CNc1nc(NCc2ccccc2)c2ccccc2n1	0	-1	-6	-3	-1	.
Cc1ccc(C)c(NC(=O)CN(C)C(=O)c2cc(-c3cccs3)nn2-c2ccccc2)c1	-3	2	3	-2	1	.
CC(=O)Oc1cc(C)c(Cl)c2c(OC(C)=O)cc(C(C)=O)c(O)c12	.	68*	11	36*	24*	39*	SIAE inh conf=18*
CNC(=O)COC(=O)COc1ccc2c(C)cc(=O)oc2c1	-1	2	0	-4	4	.
O=C(O)CCCC(=O)OCc1c(-c2ccccc2)ncc2ccccc12	-6	-2	-2	-9	2	.
SMILES	HTRA1 inh	ABHD4 inh	TCR CD3 inh	SIAE inh	PRMT1 FP inh	mABHD4 conf	others
CC(OC(=O)c1ccc2ncsc2c1)C(=O)NC1CCCCC1C (stereo unspecified)	-2	-4	9	0	9	.
O=C(CC(Nc1ccccc1)C(=O)O)c1ccccc1 (stereo unspecified)	-4	8	6	-1	12	.
COc1ccc(C(C)(C)C)cc1NC(=O)CCCn1c(=O)oc2ccccc21	-6	-6	11	76*	-1	.	SIAE inh conf=1
CCCCCCn1c(N(CC)CC)nc2c1c(=O)[nH]c(=O)n2C	9	5	7	23*	-3	.	SIAE inh conf=-2
O=C(O)CC(=O)NC12CC3CC(CC(C3)C1)C2	2	2	3	0	3	.
Nc1nc(N)c2cc(CNc3ccc(Cl)c(Cl)c3)ccc2n1	-6	38*	-10	39*	3	36*	SIAE inh conf=46*
Cc1c(C)n2c(SCC(=O)NC3CCCCC3)nnc2[nH]c1=O	6	31*	-4	-2	3	5
CNS(=O)(=O)c1cccc(C(=O)NCC(C)(C)N2CCCCC2)c1	4	7	5	-3	-5	.
O=C(NNC(=O)c1cc(O)c(O)c(O)c1)NC1CCCCC1	24	31*	3	-3	15	16
Cc1nc(SCC(=O)N2CCN(C(=O)c3cccs3)CC2)c2c(C)c(C)sc2n1	2	-3	-10	17*	1	.	SIAE inh conf=0
Cc1ccccc1C(=O)NC(=S)NC1CCSC1=O (stereo unspecified)	4	-2	-4	17	4	.
O=C(NN=Cc1cccc(O)c1O)c1ccccc1	.	39*	3	8	7	7
COc1ccc2c(c1)c(/C=N/Nc1nc3ccccc3[nH]1)c(C)n2C	29	33*	-6	32*	6	59*	SIAE inh conf=30*
CC/C(=C\C(=O)c1ccncc1)Nc1ccc(O)cc1	22	75*	51*	22*	15	38*	SIAE inh conf=5
O=Cc1cc([B-](F)(F)F)cs1	.	21	0	4	-4	.
CCCCCCSc1cc(-c2nc3ccc(C)cn3c2NCc2ccccc2)ccc1OC	-12	40*	6	5	4	47*
Nc1[nH]c(C(=O)c2ccccc2)c(-c2ccc(F)cc2)c1C(=O)NCCc1c[nH]c2ccccc12	.	20	-7	9	3	.
